Here are results for 2 compounds from PMC6690761 (Bioorganic & medicinal chemistry letters, 2019).

The assay deals with T1, murine PDS (Mus musculus, UniProt Q9R155).
T1 sequence (Q9R155 1-780): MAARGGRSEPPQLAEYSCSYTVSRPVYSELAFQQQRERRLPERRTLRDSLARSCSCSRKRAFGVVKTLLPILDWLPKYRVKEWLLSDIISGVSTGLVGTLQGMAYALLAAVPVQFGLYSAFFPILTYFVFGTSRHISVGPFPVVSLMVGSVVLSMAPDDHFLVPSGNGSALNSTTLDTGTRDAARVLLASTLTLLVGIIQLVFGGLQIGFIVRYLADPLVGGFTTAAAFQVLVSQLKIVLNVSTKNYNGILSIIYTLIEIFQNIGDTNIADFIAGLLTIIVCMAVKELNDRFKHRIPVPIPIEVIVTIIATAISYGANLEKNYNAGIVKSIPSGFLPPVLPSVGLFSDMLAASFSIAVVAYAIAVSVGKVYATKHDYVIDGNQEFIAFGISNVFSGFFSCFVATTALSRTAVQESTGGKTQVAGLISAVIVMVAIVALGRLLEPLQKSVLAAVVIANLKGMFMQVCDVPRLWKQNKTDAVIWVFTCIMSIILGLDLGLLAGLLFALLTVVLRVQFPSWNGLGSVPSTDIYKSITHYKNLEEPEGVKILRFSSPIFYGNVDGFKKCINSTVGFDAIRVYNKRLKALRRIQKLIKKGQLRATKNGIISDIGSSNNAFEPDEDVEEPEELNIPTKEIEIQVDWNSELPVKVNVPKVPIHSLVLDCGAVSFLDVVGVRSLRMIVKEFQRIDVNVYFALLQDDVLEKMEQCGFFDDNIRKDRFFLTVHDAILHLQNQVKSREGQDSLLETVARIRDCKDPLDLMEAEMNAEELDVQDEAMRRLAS
As to the kind of experiment: functional cell-based assay of PDS-mediated Cl-/I- exchange. As to conditions: Fischer rat thyroid cells expressing murine PDS. In a few lines:
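Fischer rat thyroid cells stably co-expressing murine pendrin and the halide-sensitive fluorescent protein EYFP-H148Q/I152L/F46L. Pendrin-mediated Cl–/I– exchange is followed through this halide-sensing fluorescent reporter. Inhibition is reported as IC50.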

In the case of `CCOC(=O)c1nn(C)c2c1CN(C(=O)Nc1ccc(Cl)cc1)CC2` [Compound 20], the “PDS inhibition activity (in words)” value is reported as “minimal PDS inhibition activity”.

As for `Cn1nc(C(=O)O)c2c1CCN(C(=O)Nc1ccc(Cl)cc1)C2` [Compound 21], the “PDS inhibition activity (in words)” value is “minimal PDS inhibition activity”.
